# Test results reported in ChEMBL document CHEMBL1155080, “Alpha2-adrenoreceptors profile modulation. 4. From antagonist to agonist behavior” (J Med Chem, 2008).
# Active and inactive are the calls of the source. The rule behind the calls is not given here.
# Tests used:
# [1] = molecular target: T1, Alpha-2B adrenergic receptor (Homo sapiens) (UniProt P18089); experiment: (§1) Agonist activity at human recombinant adrenergic alpha2B receptor expressed in CHO cells; assay type: functional, cell-based
# T1 sequence (whole entry): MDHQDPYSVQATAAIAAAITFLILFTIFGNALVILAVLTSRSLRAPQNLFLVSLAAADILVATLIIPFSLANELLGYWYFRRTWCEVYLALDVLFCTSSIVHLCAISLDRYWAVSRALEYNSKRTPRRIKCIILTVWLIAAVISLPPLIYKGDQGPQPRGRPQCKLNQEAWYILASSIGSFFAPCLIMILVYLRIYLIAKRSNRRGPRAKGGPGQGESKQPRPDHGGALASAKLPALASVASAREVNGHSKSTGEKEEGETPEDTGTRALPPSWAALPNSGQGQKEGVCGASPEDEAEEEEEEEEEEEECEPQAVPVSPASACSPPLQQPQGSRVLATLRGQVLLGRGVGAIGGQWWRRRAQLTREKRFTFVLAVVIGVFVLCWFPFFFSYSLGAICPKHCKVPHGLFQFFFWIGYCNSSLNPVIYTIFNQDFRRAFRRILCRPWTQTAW
# Summary of the method: (§2)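 Cytosensor microphysiometry. Stable CHO cells were seeded at 3 × 10⁵ cells/cup, grown 24 h at 37 °C/5% CO₂, then perfused with bicarbonate-free DMEM at 100 µL/min. Over 90 s pump cycles, pH was read for 20 s. Response is the peak acidification rate minus the mean of three pre-agonist readings. pEC50 is the concentration giving 50% of maximum; mean ± SEM, 3-6 experiments.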
# [2] = molecular target: T2, Alpha-2C adrenergic receptor (Homo sapiens) (UniProt P18825); experiment: Intrinsic activity at human recombinant adrenergic Alpha-2C receptor expressed in CHO cells assessed as stimulation of extracellular acidification relative to (-)-noradrenaline; assay type: cell-based
# T2 sequence (whole entry): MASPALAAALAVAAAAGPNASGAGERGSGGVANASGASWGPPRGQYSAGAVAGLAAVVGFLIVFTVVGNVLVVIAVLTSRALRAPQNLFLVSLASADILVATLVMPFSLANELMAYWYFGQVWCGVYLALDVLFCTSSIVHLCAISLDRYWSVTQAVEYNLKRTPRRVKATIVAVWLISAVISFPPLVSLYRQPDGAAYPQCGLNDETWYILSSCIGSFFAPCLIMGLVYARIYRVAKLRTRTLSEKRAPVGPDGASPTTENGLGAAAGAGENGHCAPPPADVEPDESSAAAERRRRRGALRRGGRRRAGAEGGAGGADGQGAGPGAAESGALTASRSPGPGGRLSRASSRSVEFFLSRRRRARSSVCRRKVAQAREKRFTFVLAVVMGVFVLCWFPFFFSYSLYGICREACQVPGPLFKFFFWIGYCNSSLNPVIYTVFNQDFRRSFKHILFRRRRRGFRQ
# Summary of the method: (§3)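 Acidification rate was measured by Cytosensor microphysiometry in stably transfected CHO cells (3 × 10⁵ cells/cup, bicarbonate-free DMEM perfusion). Each response is the peak rate change minus the pre-agonist baseline. Emax from concentration-response curves is expressed as a fraction of the (-)-noradrenaline maximum, taken as 1; mean ± SEM, 3-6 experiments.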
# [3] = molecular target: T3, Alpha-2C adrenergic receptor (Homo sapiens, UniProt P18825); experiment: Displacement of [3H]RS79948-197 from human recombinant adrenergic Alpha-2C receptor expressed in CHO cells; assay type: cell-based
# T3 sequence (P18825 whole entry): T2 sequence (whole entry)
# Summary of the method: (§4)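 Competition binding on membranes from CHO cells stably expressing each human α2 subtype (1-3 pmol/mg receptor). Assay in 50 mM potassium phosphate, pH 7.4, with 5-10 µg protein. Eight competitor dilutions, 30 min at room temperature, then vacuum filtration and scintillation counting. IC50 by one-site nonlinear regression, converted with Cheng-Prusoff; mean ± SEM, 3-6 experiments.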
# [4] = molecular target: T4, Alpha-2A adrenergic receptor (Homo sapiens) (UniProt P08913); experiment: (§5) Agonist activity at human recombinant adrenergic alpha2A receptor expressed in CHO cells assessed as stimulation of extracellular acidification; assay type: functional, cell-based
# T4 sequence (whole entry): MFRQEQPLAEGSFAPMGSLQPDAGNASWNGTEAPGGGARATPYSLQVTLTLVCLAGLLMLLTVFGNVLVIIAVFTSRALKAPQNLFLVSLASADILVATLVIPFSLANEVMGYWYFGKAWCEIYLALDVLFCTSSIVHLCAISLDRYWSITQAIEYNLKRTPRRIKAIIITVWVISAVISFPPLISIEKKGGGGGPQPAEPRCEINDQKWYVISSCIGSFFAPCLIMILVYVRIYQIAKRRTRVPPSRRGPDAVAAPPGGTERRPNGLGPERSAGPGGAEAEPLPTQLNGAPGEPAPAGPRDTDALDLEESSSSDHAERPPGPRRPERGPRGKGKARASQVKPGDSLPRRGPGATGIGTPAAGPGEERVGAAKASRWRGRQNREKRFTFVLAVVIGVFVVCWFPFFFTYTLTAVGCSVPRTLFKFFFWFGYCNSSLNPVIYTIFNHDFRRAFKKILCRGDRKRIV
# [5] = molecular target: T4, Alpha-2A adrenergic receptor (Homo sapiens); experiment: Antagonist activity at human recombinant adrenergic alpha2A receptor expressed in CHO cells; assay type: functional, cell-based
# Summary of the method: (§6)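 Clonidine-curve shift measured by Cytosensor microphysiometry of extracellular acidification in CHO cells stably expressing the individual human α2 subtype. Cells were seeded at 3 × 10⁵ cells/cup for 24 h at 37 °C/5% CO₂ and perfused with bicarbonate-free DMEM at 100 µL/min. A control clonidine concentration-response curve was run, then antagonist was applied ≥30 min before a repeat curve. Kb = M/(EC50 ratio − 1), reported as pKb; 3–6 experiments.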
# [6] = molecular target: T3, Alpha-2C adrenergic receptor; experiment: (§7) Agonist activity at human recombinant adrenergic Alpha-2C receptor expressed in CHO cells assessed as stimulation of extracellular acidification; assay type: functional, cell-based; summary of the method: as §2
# [7] = molecular target: T5, Alpha-2B adrenergic receptor (Homo sapiens, UniProt P18089); experiment: Displacement of [3H]RS79948-197 from human recombinant adrenergic alpha2B receptor expressed in CHO cells; assay type: cell-based; summary of the method: as §4
# T5 sequence (P18089 whole entry): T1 sequence (whole entry)
# [8] = molecular target: T6, Alpha-2A adrenergic receptor (Homo sapiens, UniProt P08913); experiment: Displacement of [3H]RS79948-197 from human recombinant adrenergic alpha2A receptor expressed in CHO cells; assay type: cell-based; summary of the method: as §4
# T6 sequence (P08913 whole entry): T4 sequence (whole entry)
# [9] = molecular target: T2, Alpha-2C adrenergic receptor (Homo sapiens); experiment: Antagonist activity at human recombinant adrenergic Alpha-2C receptor expressed in CHO cells; assay type: functional, cell-based; summary of the method: as §6
# [10] = molecular target: T1, Alpha-2B adrenergic receptor (Homo sapiens); experiment: Antagonist activity at human recombinant adrenergic alpha2B receptor expressed in CHO cells; assay type: functional, cell-based; summary of the method: as §6
# [11] = molecular target: T1, Alpha-2B adrenergic receptor (Homo sapiens); experiment: Intrinsic activity at human recombinant adrenergic alpha2B receptor expressed in CHO cells relative to (-)-noradrenaline; assay type: cell-based; summary of the method: as §3
# [12] = molecular target: T4, Alpha-2A adrenergic receptor (Homo sapiens); experiment: Intrinsic activity at human recombinant adrenergic alpha2A receptor expressed in CHO cells assessed as stimulation of extracellular acidification relative to (-)-noradrenaline; assay type: cell-based
# Summary of the method: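 Microphysiometry (Cytosensor) of extracellular acidification rate in CHO cells stably expressing human α2A. Cells were seeded at 3 × 10⁵ cells/cup and cultured 24 h at 37 °C, then perfused with bicarbonate-free DMEM at 100 µL/min, with agonist diluted into running medium. Response was taken as the maximum after agonist minus the mean of three pre-agonist readings. Emax is expressed as a fraction of (−)-noradrenaline (=1); 3–6 experiments.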
# [13] = molecular target: T5, Alpha-2B adrenergic receptor; experiment: as §1; assay type: functional, cell-based; summary of the method: as §2
# [14] = molecular target: T6, Alpha-2A adrenergic receptor; experiment: as §5; assay type: functional, cell-based
# [15] = molecular target: T2, Alpha-2C adrenergic receptor (Homo sapiens); experiment: as §7; assay type: functional, cell-based; summary of the method: as §2
# [16] = species: Rattus norvegicus; experiment: Intrinsic activity at adrenergic alpha2 receptor in rat vas deferens relative to clonidine; assay type: tissue-based
# [17] = Agonist activity at adrenergic alpha2 receptor in rat vas deferens; assay type: functional, tissue-based
SMILES,Activity [1],Intrinsic activity [2],Ki [3],Activity [4],pKb [5],EC50 [6],Ki [7],Ki [8],pKb [9],pKb [10],Intrinsic activity [11],Intrinsic activity [12],EC50 [13],EC50 [14],Activity [15],Intrinsic activity [16],EC50 [17]
C=CCc1ccccc1OC(C)C1=NCCN1 (stereo unspecified) [ALLYPHENYLINE],inactive,0.9,85.1 nM,inactive,7.4,50.1 nM,339 nM,–,–,–,–,–,–,–,–,–,–
CO/N=C/c1ccccc1OC(C)C1=NCCN1 (stereo unspecified),inactive,0.55,3090 nM,inactive,–,501 nM,1200 nM,661 nM,–,–,–,–,–,–,–,–,–
c1ccc(OC(C2=NCCN2)c2ccccc2)cc1 (stereo unspecified),–,–,64.6 nM,–,6.1,–,47.9 nM,93.3 nM,6.9,6.04,–,–,–,–,–,–,–
CC(Oc1ccccc1C1CCCCC1)C1=NCCN1 (stereo unspecified),–,0.8,77.6 nM,–,–,20.9 nM,191 nM,74.1 nM,–,–,0.7,0.6,200 nM,79.4 nM,–,–,–
COC1(C2=NCCN2)COc2c(cccc2-c2ccccc2)O1 (stereo unspecified),–,–,–,inactive,–,–,–,257 nM,–,–,0.5,–,15800 nM,–,inactive,–,–
c1ccc(-c2ccc3c(c2)OC(C2=NCCN2)CO3)cc1 (stereo unspecified),inactive,–,1260 nM,inactive,–,–,1000 nM,398 nM,–,–,–,–,–,–,inactive,–,–
c1ccc(-c2ccccc2OC(C2=NCCN2)c2ccccc2)cc1 (stereo unspecified),inactive,0.7,204 nM,–,–,776 nM,955 nM,240 nM,–,–,–,0.45,–,1000 nM,–,–,–
c1ccc(-c2cccc3c2OC(C2=NCCN2)CO3)cc1 (stereo unspecified),–,0.4,692 nM,inactive,–,3160 nM,479 nM,240 nM,–,–,0.45,–,22400 nM,–,–,–,–
CCO/N=C/c1ccccc1OC(C)C1=NCCN1 (stereo unspecified),inactive,0.45,339 nM,inactive,–,1000 nM,447 nM,417 nM,–,–,–,–,–,–,–,–,–
CC(Oc1ccccc1-c1ccccc1)C1=NCCN1 (stereo unspecified) [BIPHENYLINE],–,0.8,–,–,–,–,–,–,–,–,0.5,0.7,–,–,–,1,3.02 nM
CC(Oc1ccccc1/C=N/OCc1ccccc1)C1=NCCN1 (stereo unspecified),–,0.5,676 nM,inactive,–,3550 nM,871 nM,214 nM,–,–,0.8,–,31600 nM,–,–,–,–
c1ccc2c(c1)OCC(C1=NCCN1)O2 (stereo unspecified),–,–,–,–,7.73,–,–,–,7.92,7.16,–,–,–,–,–,–,–
COC1(C2=NCCN2)COc2cccc(-c3ccccc3)c2O1 (stereo unspecified),inactive,–,245 nM,inactive,–,–,1070 nM,126 nM,–,–,–,–,–,–,inactive,–,–
c1ccc(-c2cccc3c2OCC(C2=NCCN2)O3)cc1 (stereo unspecified),–,0.75,832 nM,inactive,–,794 nM,1070 nM,724 nM,–,–,0.7,–,12600 nM,–,–,–,–
CC(Oc1ccccc1C1CCCC1)C1=NCCN1 (stereo unspecified),–,0.75,26.9 nM,–,–,10 nM,191 nM,50.1 nM,–,–,0.7,0.65,501 nM,63.1 nM,–,–,–
COC(C)(Oc1ccccc1-c1ccccc1)C1=NCCN1 (stereo unspecified),inactive,–,–,inactive,–,–,–,–,–,–,–,–,–,–,inactive,–,–
c1ccc(-c2ccc3c(c2)OCC(C2=NCCN2)O3)cc1 (stereo unspecified),inactive,–,1580 nM,inactive,–,–,1660 nM,282 nM,–,–,–,–,–,–,inactive,–,–
CC(Oc1ccccc1)C1=NCCN1 (stereo unspecified),–,–,263 nM,–,7.01,–,166 nM,26.9 nM,6.85,6.2,–,–,–,–,–,–,–
CC(Oc1ccccc1/C=N/O)C1=NCCN1 (stereo unspecified),–,0.85,912 nM,–,–,126 nM,708 nM,288 nM,–,–,0.5,0.8,3980 nM,501 nM,–,–,–
